The values that follow come from ChEMBL document CHEMBL3861988, “Discovery of Selective Inhibitors Targeting Acetylcholinesterase 1 from Disease-Transmitting Mosquitoes” (J Med Chem, 2016).

Assay [1] deals with Acetylcholinesterase (Anopheles gambiae, UniProt Q869C3). Nature of the assay: Inhibition of Anopheles gambiae recombinant AChE1 expressed in baculovirus infected insect Sf9 cells using acetylthiocholine iodide as substrate measured over 60 secs by Ellman assay. An outline of the steps: (§1)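 Dose-response Ellman assay on recombinant enzyme in 0.1 M phosphate pH 7.4 with 0.2 mM DTNB and 1 mM acetylthiocholine iodide. At least eight inhibitor concentrations were used, up to 1 mM, diluted from 100 mM DMSO stocks. Run manually at 30 °C with A412 read over 60 s. Activity is relative to uninhibited wells. IC50 was obtained by non-linear log[inhibitor] fitting from 2 replicates.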

Assay [2] addresses Acetylcholinesterase (Anopheles gambiae, UniProt Q869C3, G122S). Put plainly: Inhibition of Anopheles gambiae recombinant AChE1 G122S mutant using acetylthiocholine iodide as substrate by Ellman assay. Put shortly: as §1
(In general: DTNB colorimetry detects thiols as they appear.)

Assay [3] in a line: Inhibition of Aedes aegypti recombinant AChE1 expressed in baculovirus infected insect Sf9 cells at 50 uM using acetylthiocholine iodide as substrate measured over 60 secs by Ellman assay relative to control. An outline of the steps: (§2)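 Single-concentration HTS with secreted, non-purified Sf-9-expressed mosquito AChE1 in growth medium. Assay in 0.1 M phosphate buffer pH 7.4 with 0.2 mM DTNB and 1 mM acetylthiocholine iodide. Compounds were tested at a final 50 µM from DMSO stocks. The A412 slope was read over 60 s. Activity was expressed relative to the mean of eight uninhibited control wells per plate.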

Assay [4] can be described thus: Inhibition of Aedes aegypti recombinant AChE1 expressed in baculovirus infected insect Sf9 cells using acetylthiocholine iodide as substrate measured over 60 secs by Ellman assay. Put shortly:
as §1

Assay [5] concerns the target Acetylcholinesterase (Anopheles gambiae) (UniProt Q869C3). Nature of the assay: Inhibition of Anopheles gambiae recombinant AChE1 expressed in baculovirus infected insect Sf9 cells at 50 uM using acetylthiocholine iodide as substrate measured over 60 secs by Ellman assay relative to control. An outline of the steps:
as §2

Assay [6] addresses T1, Acetylcholinesterase (Mus musculus, UniProt P21836).
T1 sequence (P21836 whole entry): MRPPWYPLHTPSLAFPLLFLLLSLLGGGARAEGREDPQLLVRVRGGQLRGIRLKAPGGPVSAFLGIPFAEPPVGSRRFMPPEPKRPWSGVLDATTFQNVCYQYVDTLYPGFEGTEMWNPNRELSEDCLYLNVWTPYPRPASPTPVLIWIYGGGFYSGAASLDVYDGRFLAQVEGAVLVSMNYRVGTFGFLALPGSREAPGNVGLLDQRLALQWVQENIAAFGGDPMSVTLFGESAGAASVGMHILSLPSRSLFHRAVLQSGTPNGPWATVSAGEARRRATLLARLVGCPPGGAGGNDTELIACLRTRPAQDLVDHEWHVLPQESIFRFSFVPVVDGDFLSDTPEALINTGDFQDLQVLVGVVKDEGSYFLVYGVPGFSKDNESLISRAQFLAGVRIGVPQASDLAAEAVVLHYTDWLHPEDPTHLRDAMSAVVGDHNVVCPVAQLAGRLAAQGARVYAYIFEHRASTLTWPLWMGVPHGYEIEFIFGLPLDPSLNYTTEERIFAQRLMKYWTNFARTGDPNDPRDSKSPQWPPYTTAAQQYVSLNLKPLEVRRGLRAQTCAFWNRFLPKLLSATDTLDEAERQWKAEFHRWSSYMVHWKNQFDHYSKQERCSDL
Put plainly: Inhibition of mouse recombinant AChE using acetylthiocholine iodide as substrate measured over 60 secs by Ellman assay.

Assay [7] deals with Acetylcholinesterase (Homo sapiens, UniProt P22303). Put plainly: Inhibition of human recombinant AChE using acetylthiocholine iodide as substrate measured over 60 secs by Ellman assay. Put shortly: as §1
The nature of assay [8]: Selectivity ratio of IC50 for human recombinant AChE to IC50 for Aedes aegypti recombinant AChE1.
Assay [9] in a line: Selectivity ratio of IC50 for human recombinant AChE to IC50 for Anopheles gambiae recombinant AChE1.

Each structure is given as a SMILES string. pIC50: −log10 of the molar value.

What is called pIC50 is the negative decadic logarithm of the IC50, by convention in mol/L. For orientation: inhibition means the share of the control response that was lost under treatment. For `O=C(COc1ccc(Cl)cc1Cl)Nc1ccc(CN2CCCCC2)cc1`, the pIC50 in assay [1] was 6.59; in [2] it was 5.92; in [4] it was 6.36. Also, the inhibition in assay [3] stood at 91%; in assay [5], 93%.

As for `CCN1CCN(C2CCN(C(=O)COc3ccc(-c4ccccc4)cc3)CC2)CC1`, the pIC50 in assay [1] was 6.68; in assay [2] it was 5.89; in [6] it was 4.74; in [4] it was 6.66; in assay [7] it was 4.51. For the same compound, the inhibition in assay [3] came out at 76%; in [5], 92%.

For the compound `Fc1ccccc1COc1ccccc1CNCCN1CCOCC1`, the pIC50 in assay [1], in assay [4] and in assay [7] was less than 3.30 in each case. Moreover, the inhibition turned out to be 38% in assay [3] and 23% in [5].

Consider `c1ccc(COc2ccc(CN3CCc4ccccc4C3)cc2)cc1`, for which the values for the pIC50 in assay [1] and in assay [7] were 5.54 and less than 3.70, respectively. Further, the Ratio IC50 in assay [8] and in [9] was more than 67 in each case. In addition, the inhibition came out at 80% in assay [3] and 41% in [5].

Regarding `O=C(COc1ccccc1)N1CCN(C2CCN(Cc3ccccc3)CC2)CC1`, the pIC50 in assay [1] was 4.68; in assay [4], 4.72; in [7], 4.37. Moreover, the Ratio IC50 in assay [8] and in assay [9] was 2 each time. The inhibition amounted to 18% in assay [3] and 24% in assay [5].

For the compound `O=C(c1ccccc1F)N1CCN(C2CCN(Cc3ccccc3)CC2)CC1`, the results for the pIC50 in assay [1], in assay [4] and in assay [7] were 4.77, 4.92 and less than 3.70, respectively. The Ratio IC50 in assay [8] and in assay [9] was more than 12 each time. For the same compound, the inhibition turned out to be 33% in assay [3] and 32% in assay [5].

As to `O=S(=O)(NCCSc1nnc(-c2ccco2)n1-c1ccccc1)c1ccccc1`, the pIC50 in assay [1], in assay [4] and in assay [7] was less than 3.00 throughout. Also, the inhibition in assay [3] worked out at 82%; in assay [5] it was 76%.

Take `CCOc1ccc(-n2c(SCc3nc(-c4ccccc4C)no3)nnc2-c2ccccc2)cc1`: the pIC50 in [1], in [4] and in assay [7] was less than 3.00 in each case. In addition, the inhibition in assay [3] came out at 1%; in assay [5] it was 63%.

In the case of `CCSc1nc2sc3c(c2c(=O)n1-c1ccccc1)CCN(Cc1ccccc1)C3`, the pIC50 in assay [1] is 5.08; in assay [4] it was 5.06; in assay [7], 5.29. Further, the Ratio IC50 in assay [8] and in assay [9] was 0.6 in each case. The inhibition in assay [3] is 93%; in assay [5] it was 94%.

With `COc1ccc(CN2CC=C(c3ccc(F)cc3)CC2)cc1OCc1ccccc1`, the pIC50 is less than 4.00 in assay [1], less than 4.00 in [4] and less than 3.70 in [7]. Besides, the inhibition in assay [3] amounted to 90%; in assay [5] it was 86%.
